In ChEMBL document CHEMBL2434850, “Synthesis and antibacterial activity of novel modified 5-O-mycaminose 14-membered ketolides” (2013) one finds MIC data, which are given here for nine compounds.

Molecules are shown by their SMILES. Converted amounts (≈) assume the structure as drawn.

Usually MIC stands for the smallest concentration in the dilution series that meets the test's criterion for growth inhibition. Read a low MIC as greater potency.

Holding throughout (format): functional
The test system of assay [1] is Staphylococcus aureus. Put plainly: Antibacterial activity against methicillin-resistant Staphylococcus aureus ATCC 33591 by broth microdilution method. The gist of the method:
(§1)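 MIC determined by broth microdilution following CLSI recommendations; strain is a methicillin-resistant S. aureus (MRSA).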

The test system of assay [2] is Staphylococcus epidermidis. The experiment in a line: Antibacterial activity against methicillin-sensitive Staphylococcus epidermidis ATCC 12228 by broth microdilution method. Put shortly: (§2)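 Value is the minimum inhibitory concentration (MIC), determined by broth microdilution following CLSI recommendations. Strains ATCC 29213, 15 and 09-06 are methicillin-sensitive S. aureus; ATCC 12228 and 09-9 are methicillin-sensitive S. epidermidis.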
In general terms: Dilution methods test growth across graded concentrations, often in twofold steps.

In assay [3] the test system is Staphylococcus aureus. The experiment in a line: Antibacterial activity against methicillin-sensitive Staphylococcus aureus 15 by broth microdilution method. Put shortly:
as §2

For assay [4], the system named is Staphylococcus epidermidis. Put plainly: Antibacterial activity against methicillin-resistant Staphylococcus epidermidis 09-3 by broth microdilution method.
The test system of assay [5] is Staphylococcus aureus. The experiment in a line: Antibacterial activity against methicillin-sensitive Staphylococcus aureus 09-6 by broth microdilution method. Put shortly: as §2
The subject of assay [6] is Staphylococcus epidermidis. The experiment in a line: Antibacterial activity against methicillin-sensitive Staphylococcus epidermidis 09-9 by broth microdilution method. The gist of the method: as §2
The test system of assay [7] is Staphylococcus aureus. The experiment in a line: Antibacterial activity against methicillin-resistant Staphylococcus aureus 09-13 by broth microdilution method. The gist of the method:
as §1

For assay [8], the system named is Staphylococcus aureus. Put plainly: Antibacterial activity against methicillin-sensitive Staphylococcus aureus ATCC 29213 by broth microdilution method. The gist of the method:
as §2

As to `CC[C@H]1OC(=O)[C@H](C)C(=O)[C@H](C)[C@@H](O[C@@H]2O[C@H](C)[C@@H](OC(=O)NCCc3ccccc3)[C@H](N(C)C)[C@H]2O)[C@@](C)(OC)C[C@@H](C)/C(=N\O)[C@H](C)[C@H]2OC(=O)O[C@@]21C`, the minimum inhibitory concentration (MIC) with Staphylococcus aureus [1] is above 32 µg/mL; in assay [2], 0.5 µg/mL (≈ 0.631 µM); with Staphylococcus aureus [3], 1 µg/mL (≈ 1.26 µM); in assay [4], above 32 µg/mL; in the assay with Staphylococcus aureus [5], 1 µg/mL (≈ 1.26 µM); in assay [6], 2 µg/mL (≈ 2.53 µM). Also, the minimal inhibitory concentration (MIC) against Staphylococcus aureus [7] was above 32 µg/mL; against Staphylococcus aureus [8] it was 1 µg/mL (≈ 1.26 µM).
Consider `CC[C@H]1OC(=O)[C@H](C)C(=O)[C@H](C)[C@@H](O[C@@H]2O[C@H](C)[C@@H](OC(=O)NCCc3ccccc3)[C@H](N(C)C)[C@H]2O)[C@@](C)(OC)C[C@@H](C)/C(=N\OC(=O)NCCc2ccccc2)[C@H](C)[C@H]2OC(=O)O[C@@]21C`, for which the MIC (in the assay on Staphylococcus aureus [1]; in assay [2]; in the assay with Staphylococcus aureus [3]; in assay [4]; in the assay with Staphylococcus aureus [5]; in assay [6]) was above 32 µg/mL in each case. The MIC in the assay on Staphylococcus aureus [7] and against Staphylococcus aureus [8] was above 32 µg/mL throughout.
As to `CC[C@H]1OC(=O)[C@H](C)C(=O)[C@H](C)[C@@H](O[C@@H]2O[C@H](C)[C@@H](OC(=O)Nc3ccc(C(F)(F)F)cc3)[C@H](N(C)C)[C@H]2O)[C@@](C)(OC)C[C@@H](C)/C(=N\O)[C@H](C)[C@H]2OC(=O)O[C@@]21C`, the minimal inhibitory concentration (MIC) was above 32 µg/mL against Staphylococcus aureus [1]; 32 µg/mL (≈ 38.5 µM) in assay [2]; above 32 µg/mL against Staphylococcus aureus [3]; above 32 µg/mL in assay [4]; above 32 µg/mL in the assay on Staphylococcus aureus [5]; above 32 µg/mL in assay [6]. For the same compound, the minimal inhibitory concentration (MIC) with Staphylococcus aureus [7] and against Staphylococcus aureus [8] was above 32 µg/mL in each case.
As to `CC[C@H]1OC(=O)[C@H](C)C(=O)[C@H](C)[C@@H](O[C@@H]2O[C@H](C)[C@@H](OC(=O)NC3CCCCC3)[C@H](N(C)C)[C@H]2O)[C@@](C)(OC)C[C@@H](C)/C(=N\OC(=O)NC2CCCCC2)[C@H](C)[C@H]2OC(=O)O[C@@]21C`, the MIC in the assay with Staphylococcus aureus [1] was above 32 µg/mL; in assay [2], 32 µg/mL (≈ 35.8 µM); against Staphylococcus aureus [3] it was above 32 µg/mL; in assay [4], above 32 µg/mL; in the assay on Staphylococcus aureus [5] it was above 32 µg/mL; in assay [6] it was above 32 µg/mL. Besides, the minimum inhibitory concentration (MIC) against Staphylococcus aureus [7] is above 32 µg/mL; in the assay on Staphylococcus aureus [8], 32 µg/mL (≈ 35.8 µM).
Consider `CCCCCNC(=O)O/N=C1\[C@H](C)C[C@](C)(OC)[C@H](O[C@@H]2O[C@H](C)[C@@H](OC(=O)NCCCCC)[C@H](N(C)C)[C@H]2O)[C@@H](C)C(=O)[C@@H](C)C(=O)O[C@H](CC)[C@@]2(C)OC(=O)O[C@@H]2[C@H]1C`, for which the MIC (with Staphylococcus aureus [1]; in assay [2]; in the assay on Staphylococcus aureus [3]; in assay [4]; against Staphylococcus aureus [5]; in assay [6]) was above 64 µg/mL each time. For the same compound, the MIC with Staphylococcus aureus [7] and with Staphylococcus aureus [8] was above 64 µg/mL in each case.
In the case of `CC[C@H]1OC(=O)[C@H](C)C(=O)[C@H](C)[C@@H](O[C@@H]2O[C@H](C)[C@@H](OC(=O)NCCCl)[C@H](N(C)C)[C@H]2O)[C@@](C)(OC)C[C@@H](C)/C(=N\OC(=O)NCCCl)[C@H](C)[C@H]2OC(=O)O[C@@]21C`, the MIC (in the assay on Staphylococcus aureus [1]; in assay [2]; in the assay with Staphylococcus aureus [3]; in assay [4]; against Staphylococcus aureus [5]; in assay [6]) was above 32 µg/mL in each case. Further, the MIC against Staphylococcus aureus [7] and in the assay on Staphylococcus aureus [8] was above 32 µg/mL in each case.
On to `CC[C@H]1OC(=O)[C@H](C)C(=O)[C@H](C)[C@@H](O[C@@H]2O[C@H](C)[C@@H](O)[C@H](N(C)C)[C@H]2O)[C@@](C)(OC)C[C@@H](C)/C(=N\O)[C@H](C)[C@H]2OC(=O)O[C@@]21C`, for which the MIC is above 64 µg/mL against Staphylococcus aureus [1]; 2 µg/mL (≈ 3.1 µM) in assay [2]; above 64 µg/mL in the assay on Staphylococcus aureus [3]; above 64 µg/mL in assay [4]; 2 µg/mL (≈ 3.1 µM) in the assay with Staphylococcus aureus [5]; 2 µg/mL (≈ 3.1 µM) in assay [6]. The MIC in the assay on Staphylococcus aureus [7] was above 64 µg/mL; against Staphylococcus aureus [8], 2 µg/mL (≈ 3.1 µM).
For `CC[C@H]1OC(=O)[C@H](C)[C@@H](O[C@H]2C[C@@](C)(OC)[C@@H](O)[C@H](C)O2)[C@H](C)[C@@H](O[C@@H]2O[C@H](C)C[C@H](N(C)C)[C@H]2O)[C@](C)(OC)C[C@@H](C)C(=O)[C@H](C)[C@@H](O)[C@]1(C)O` [CLARITHROMYCIN], the minimal inhibitory concentration (MIC) is above 64 µg/mL in the assay on Staphylococcus aureus [1]; 0.06 µg/mL (≈ 0.0802 µM) in assay [2]; 0.5 µg/mL (≈ 0.668 µM) against Staphylococcus aureus [3]; above 64 µg/mL in assay [4]; 0.06 µg/mL (≈ 0.0802 µM) against Staphylococcus aureus [5]; 4 µg/mL (≈ 5.35 µM) in assay [6]. For the same compound, the MIC against Staphylococcus aureus [7] is above 64 µg/mL; against Staphylococcus aureus [8], 0.06 µg/mL (≈ 0.0802 µM).
With `CC[C@H]1OC(=O)[C@H](C)C(=O)[C@H](C)[C@@H](O[C@@H]2O[C@H](C)C[C@H](N(C)C)[C@H]2O)[C@](C)(OC)C[C@@H](C)C(=O)[C@H](C)[C@H]2N(CCCCn3cnc(-c4cccnc4)c3)C(=O)O[C@]12C` [TELITHROMYCIN], the minimum inhibitory concentration (MIC) was above 32 µg/mL against Staphylococcus aureus [1]; 0.06 µg/mL (≈ 0.0739 µM) in assay [2]; 2 µg/mL (≈ 2.46 µM) against Staphylococcus aureus [3]; 32 µg/mL (≈ 39.4 µM) in assay [4]; 0.5 µg/mL (≈ 0.616 µM) against Staphylococcus aureus [5]; 0.06 µg/mL (≈ 0.0739 µM) in assay [6]. In addition, the minimum inhibitory concentration (MIC) is above 32 µg/mL in the assay with Staphylococcus aureus [7] and 0.5 µg/mL (≈ 0.616 µM) in the assay with Staphylococcus aureus [8].
